In one series the test system is CHO. Put plainly: Cytotoxicity against CHO cells by MTT assay. It counts as cell-based, Cricetulus griseus. Summed up:
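Chinese hamster ovary (CHO) cells; growth and survival measured by MTT assay. Samples run in triplicate on one occasion, with emetine dihydrochloride as reference drug.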

A further series concerns Plasmodium falciparum. Put plainly: Antiplasmodial activity against chloroquine-sensitive Plasmodium falciparum D10. It counts as functional, organism-based. Summed up: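 Asexual erythrocytic-stage P. falciparum kept in continuous in vitro culture (Trager–Jensen). Activity measured by the parasite lactate dehydrogenase assay, with chloroquine diphosphate as reference drug.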

A short description of series [1]: Selectivity index, ratio of IC50 for CHO cells to IC50 for chloroquine-sensitive Plasmodium falciparum D10. It counts as toxicity, cell-based. The following applies: hamster; read-out: Ratio IC50.
Setting [2] is: Plasmodium falciparum, D10, read-out: IC50.
Setting [3] is: Cricetulus griseus, CHO, read-out: IC50.

On to `O=c1c(-c2ccc(O)cc2)coc2c(O)c(O)ccc12`, for which the IC50 entry was “Not Active” in the series with CHO (cho) and 17.8 µM in the series with Plasmodium falciparum (setting [2]).
For `CC[C@H]1CN2CCc3cc(OC)c(OC)cc3[C@@H]2C[C@@H]1C[C@H]1NCCc2cc(OC)c(OC)cc21` [EMETINE], the IC50 in the series with CHO (setting [3]) came out at 0.12 µM.
As for `COc1ccc([C@]2(O)COc3c(CC=C(C)C)c(O)cc(O)c3C2=O)c(OC)c1CC=C(C)C` [SOPHONOROL E], the IC50 in the series with CHO (setting [3]) is 169 µM; with Plasmodium falciparum (setting [2]) it was 12.8 µM. For the same compound, the selectivity ratio in series [1] is 13.
In the case of `CC1(C)C=Cc2c(ccc([C@]3(O)COc4cc(O)cc(O)c4C3=O)c2O)O1` [SOPHORONOL A], the IC50 entry in the series on CHO (cho) and in the series on Plasmodium falciparum was “Not Active” each time.
With `COc1cc2ccc(=O)oc2cc1O` [SCOPOLETIN], the values for the IC50 result with CHO (cho) and in the series on Plasmodium falciparum (setting [2]) were “Not Active” and 494 µM, respectively.
With `O=c1cc(-c2ccc(O)c(O)c2)oc2cc(O)ccc12`, the values for the IC50 in the series on CHO (setting [3]) and in the series with Plasmodium falciparum (setting [2]) were 49.3 µM and 19.3 µM, respectively. Also, the selectivity ratio in series [1] was 3.
As for `COc1c([C@]2(O)COc3c4c(cc(O)c3C2=O)OC(C)(C)CC4)ccc2c1CCC(C)(C)O2` [SOPHONOROL C], the IC50 result in the series with CHO (cho) was “Not Active”; in the series with Plasmodium falciparum (setting [2]) it was 12.9 µM.
Take `COc1c(C2(O)COc3cc(O)cc(O)c3C2=O)ccc2c1C=CC(C)(C)O2` (stereo not given) [SOPHORONOL]: the IC50 was 223 µM in the series on CHO (setting [3]) and 114 µM in the series with Plasmodium falciparum (setting [2]). The selectivity ratio in series [1] stood at 2.
In the case of `COc1cc(O)c2c(c1CC=C(C)C)OC[C@@](O)(c1ccc(O)c(CC=C(C)C)c1OC)C2=O` [SOPHONOROL F], in the series with Plasmodium falciparum (setting [2]), the IC50 came out at 41 µM. Also, the selectivity ratio in series [1] was found to be 3.
As to `COc1c([C@]2(O)COc3cc(O)cc(O)c3C2=O)ccc2c1C=CC(C)(CO)O2` (stereo not given in full) [SOPHORONOL B], the IC50 result in the series on CHO (cho) and in the series with Plasmodium falciparum was “Not Active” each time.
For the compound `Oc1ccc2c(c1)OC[C@@H]1c3cc4c(cc3O[C@H]21)OCO4` [(+)-MAACKIAIN], the IC50 result in the series on CHO (cho) was “Not Active”; with Plasmodium falciparum (setting [2]), 177 µM.
As to `COc1c(O)cc([C@]2(O)COc3cc(O)cc(O)c3C2=O)c(OC)c1CC=C(C)C` [SOPHONOROL D], the IC50 is 172 µM with CHO (setting [3]) and 106 µM with Plasmodium falciparum (setting [2]). The selectivity ratio in series [1] turned out to be 2.
On the same counts, the results for `O=C(/C=C/c1ccc(O)cc1)c1ccc(O)cc1O` [ISOLIQUIRITIGENIN] are 45.9 µM, 32 µM and 1.

The values above are taken from ChEMBL document CHEMBL1152411, “Antiplasmodial isoflavanones from the roots of Sophora mollis” (J Nat Prod, 2009).
